# Measurements from ChEMBL document CHEMBL3044834, “Novel protoporphyrinogen oxidase inhibitors: 3H-pyrazolo[3,4-d][1,2,3]triazin-4-one derivatives” (J Agric Food Chem, 2008).
# How the values were obtained:
# Type in all cases: functional
# [1] = tested on: Brassica rapa subsp. oleifera; assay: Herbicidal activity against Brassica rapa subsp. oleifera assessed as inhibition of fresh weed plant weight at 93.75 g/ha using post-emergence treatment protocol
# Method in brief: (§1)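 Test compounds made up as emulsions by dissolving in 100 µL N,N-dimethylformamide, then adding a little Tween 20 and water. For post-emergence, weed seedlings at one leaf and one stem were sprayed at the same rates as the pre-emergence test. Fresh weight was recorded 15 days after treatment and expressed as percent inhibition versus controls. All treatments were run in triplicate.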
# Amaranthus retroflexus [2] = assay: Herbicidal activity against Amaranthus retroflexus assessed as inhibition of fresh weed plant weight at 750 g/ha using pre-emergence treatment protocol; method in brief: as §1
# [3] = tested on: Brassica rapa subsp. oleifera; assay: Herbicidal activity against Brassica rapa subsp. oleifera assessed as inhibition of fresh weed plant weight at 375 g/ha using pre-emergence treatment protocol
# Digitaria sanguinalis [4] = assay: Herbicidal activity against Digitaria sanguinalis (hairy crabgrass) assessed as inhibition of fresh weed plant weight at 375 g/ha using pre-emergence treatment protocol
# Digitaria sanguinalis [5] = assay: Herbicidal activity against Digitaria sanguinalis (hairy crabgrass) assessed as inhibition of fresh weed plant weight at 187.5 g/ha using post-emergence treatment protocol; method in brief: as §1
# Echinochloa crus-galli [6] = assay: Herbicidal activity against Echinochloa crus-galli (barnyard grass) assessed as inhibition of fresh weed plant weight at 93.75 g/ha using post-emergence treatment protocol; method in brief: as §1
# Digitaria sanguinalis [7] = assay: Herbicidal activity against Digitaria sanguinalis (hairy crabgrass) assessed as inhibition of fresh weed plant weight at 45 g/ha using pre-emergence treatment protocol
# Amaranthus retroflexus [8] = assay: Herbicidal activity against Amaranthus retroflexus assessed as inhibition of fresh weed plant weight at 1500 g/ha using pre-emergence treatment protocol
# [9] = tested on: Brassica rapa subsp. oleifera; assay: Herbicidal activity against Brassica rapa subsp. oleifera assessed as inhibition of fresh weed plant weight at 187.5 g/ha using pre-emergence treatment protocol
# [10] = tested on: Brassica rapa subsp. oleifera; assay: Herbicidal activity against Brassica rapa subsp. oleifera assessed as inhibition of fresh weed plant weight at 22.5 g/ha using pre-emergence treatment protocol
# Digitaria sanguinalis [11] = assay: Herbicidal activity against Digitaria sanguinalis (hairy crabgrass) assessed as inhibition of fresh weed plant weight at 187.5 g/ha using pre-emergence treatment protocol
# Digitaria sanguinalis [12] = assay: Herbicidal activity against Digitaria sanguinalis (hairy crabgrass) assessed as inhibition of fresh weed plant weight at 22.5 g/ha using pre-emergence treatment protocol
# Digitaria sanguinalis [13] = assay: Herbicidal activity against Digitaria sanguinalis (hairy crabgrass) assessed as inhibition of fresh weed plant weight at 93.75 g/ha using pre-emergence treatment protocol
# [14] = tested on: Brassica rapa subsp. oleifera; assay: Herbicidal activity against Brassica rapa subsp. oleifera assessed as inhibition of fresh weed plant weight at 750 g/ha using post-emergence treatment protocol; method in brief: as §1
# Echinochloa crus-galli [15] = assay: Herbicidal activity against Echinochloa crus-galli (barnyard grass) assessed as inhibition of fresh weed plant weight at 1500 g/ha using post-emergence treatment protocol; method in brief: as §1
# Amaranthus retroflexus [16] = assay: Herbicidal activity against Amaranthus retroflexus assessed as inhibition of fresh weed plant weight at 45 g/ha using pre-emergence treatment protocol
# Echinochloa crus-galli [17] = assay: Herbicidal activity against Echinochloa crus-galli (barnyard grass) assessed as inhibition of fresh weed plant weight at 187.5 g/ha using pre-emergence treatment protocol; method in brief: as §1
# Amaranthus retroflexus [18] = assay: Herbicidal activity against Amaranthus retroflexus assessed as inhibition of fresh weed plant weight at 750 g/ha using post-emergence treatment protocol; method in brief: as §1
# Amaranthus retroflexus [19] = assay: Herbicidal activity against Amaranthus retroflexus assessed as inhibition of fresh weed plant weight at 187.5 g/ha using pre-emergence treatment protocol
# Echinochloa crus-galli [20] = assay: Herbicidal activity against Echinochloa crus-galli (barnyard grass) assessed as inhibition of fresh weed plant weight at 22.5 g/ha using pre-emergence treatment protocol; method in brief: as §1
# [21] = tested on: Brassica rapa subsp. oleifera; assay: Herbicidal activity against Brassica rapa subsp. oleifera assessed as inhibition of fresh weed plant weight at 187.5 g/ha using post-emergence treatment protocol; method in brief: as §1
# Digitaria sanguinalis [22] = assay: Herbicidal activity against Digitaria sanguinalis (hairy crabgrass) assessed as inhibition of fresh weed plant weight at 1500 g/ha using post-emergence treatment protocol; method in brief: as §1
# Echinochloa crus-galli [23] = assay: Herbicidal activity against Echinochloa crus-galli (barnyard grass) assessed as inhibition of fresh weed plant weight at 45 g/ha using pre-emergence treatment protocol
# [24] = tested on: Brassica rapa subsp. oleifera; assay: Herbicidal activity against Brassica rapa subsp. oleifera assessed as inhibition of fresh weed plant weight at 45 g/ha using pre-emergence treatment protocol
# Echinochloa crus-galli [25] = assay: Herbicidal activity against Echinochloa crus-galli (barnyard grass) assessed as inhibition of fresh weed plant weight at 187.5 g/ha using post-emergence treatment protocol; method in brief: as §1
# Amaranthus retroflexus [26] = assay: Herbicidal activity against Amaranthus retroflexus assessed as inhibition of fresh weed plant weight at 93.75 g/ha using post-emergence treatment protocol; method in brief: as §1
# Amaranthus retroflexus [27] = assay: Herbicidal activity against Amaranthus retroflexus assessed as inhibition of fresh weed plant weight at 375 g/ha using post-emergence treatment protocol; method in brief: as §1
# Echinochloa crus-galli [28] = assay: Herbicidal activity against Echinochloa crus-galli (barnyard grass) assessed as inhibition of fresh weed plant weight at 375 g/ha using pre-emergence treatment protocol; method in brief: as §1
# [29] = tested on: Brassica rapa subsp. oleifera; assay: Herbicidal activity against Brassica rapa subsp. oleifera assessed as inhibition of fresh weed plant weight at 1500 g/ha using post-emergence treatment protocol; method in brief: as §1
# Amaranthus retroflexus [30] = assay: Herbicidal activity against Amaranthus retroflexus assessed as inhibition of fresh weed plant weight at 22.5 g/ha using pre-emergence treatment protocol
# [31] = tested on: Brassica rapa subsp. oleifera; assay: Herbicidal activity against Brassica rapa subsp. oleifera assessed as inhibition of fresh weed plant weight at 1500 g/ha using pre-emergence treatment protocol
# Digitaria sanguinalis [32] = assay: Herbicidal activity against Digitaria sanguinalis (hairy crabgrass) assessed as inhibition of fresh weed plant weight at 1500 g/ha using pre-emergence treatment protocol
# Digitaria sanguinalis [33] = assay: Herbicidal activity against Digitaria sanguinalis (hairy crabgrass) assessed as inhibition of fresh weed plant weight at 750 g/ha using post-emergence treatment protocol; method in brief: as §1
# Amaranthus retroflexus [34] = assay: Herbicidal activity against Amaranthus retroflexus assessed as inhibition of fresh weed plant weight at 93.75 g/ha using pre-emergence treatment protocol
# Echinochloa crus-galli [35] = assay: Herbicidal activity against Echinochloa crus-galli (barnyard grass) assessed as inhibition of fresh weed plant weight at 1500 g/ha using pre-emergence treatment protocol
# Digitaria sanguinalis [36] = assay: Herbicidal activity against Digitaria sanguinalis (hairy crabgrass) assessed as inhibition of fresh weed plant weight at 750 g/ha using pre-emergence treatment protocol
# Echinochloa crus-galli [37] = assay: Herbicidal activity against Echinochloa crus-galli (barnyard grass) assessed as inhibition of fresh weed plant weight at 750 g/ha using pre-emergence treatment protocol
# [38] = tested on: Brassica rapa subsp. oleifera; assay: Herbicidal activity against Brassica rapa subsp. oleifera assessed as inhibition of fresh weed plant weight at 93.75 g/ha using pre-emergence treatment protocol
# Amaranthus retroflexus [39] = assay: Herbicidal activity against Amaranthus retroflexus assessed as inhibition of fresh weed plant weight at 375 g/ha using pre-emergence treatment protocol
# [40] = tested on: Brassica rapa subsp. oleifera; assay: Herbicidal activity against Brassica rapa subsp. oleifera assessed as inhibition of fresh weed plant weight at 375 g/ha using post-emergence treatment protocol; method in brief: as §1
# Digitaria sanguinalis [41] = assay: Herbicidal activity against Digitaria sanguinalis (hairy crabgrass) assessed as inhibition of fresh weed plant weight at 93.75 g/ha using post-emergence treatment protocol; method in brief: as §1
# Digitaria sanguinalis [42] = assay: Herbicidal activity against Digitaria sanguinalis (hairy crabgrass) assessed as inhibition of fresh weed plant weight at 375 g/ha using post-emergence treatment protocol; method in brief: as §1
# [43] = tested on: Brassica rapa subsp. oleifera; assay: Herbicidal activity against Brassica rapa subsp. oleifera assessed as inhibition of fresh weed plant weight at 750 g/ha using pre-emergence treatment protocol
# Echinochloa crus-galli [44] = assay: Herbicidal activity against Echinochloa crus-galli (barnyard grass) assessed as inhibition of fresh weed plant weight at 750 g/ha using post-emergence treatment protocol; method in brief: as §1
# Echinochloa crus-galli [45] = assay: Herbicidal activity against Echinochloa crus-galli (barnyard grass) assessed as inhibition of fresh weed plant weight at 375 g/ha using post-emergence treatment protocol; method in brief: as §1
# Amaranthus retroflexus [46] = assay: Herbicidal activity against Amaranthus retroflexus assessed as inhibition of fresh weed plant weight at 187.5 g/ha using post-emergence treatment protocol; method in brief: as §1
# Echinochloa crus-galli [47] = assay: Herbicidal activity against Echinochloa crus-galli (barnyard grass) assessed as inhibition of fresh weed plant weight at 93.75 g/ha using pre-emergence treatment protocol
# Amaranthus retroflexus [48] = assay: Herbicidal activity against Amaranthus retroflexus assessed as inhibition of fresh weed plant weight at 1500 g/ha using post-emergence treatment protocol; method in brief: as §1
smiles,measurement,setting,value
C=CCN1C(=O)COc2cc(F)c(-n3nnc4c(cnn4CC=C)c3=O)cc21,inhibition at 93.75 g/ha,[1],19.6%
same,inhibition at 750 g/ha,Amaranthus retroflexus [2],100%
same,inhibition at 375 g/ha,[3],100%
same,inhibition at 375 g/ha,Digitaria sanguinalis [4],51%
same,inhibition at 187.5 g/ha,Digitaria sanguinalis [5],0%
same,inhibition at 93.75 g/ha,Echinochloa crus-galli [6],0.2%
same,inhibition at 45 g/ha,Digitaria sanguinalis [7],17.1%
same,inhibition at 1500 g/ha,Amaranthus retroflexus [8],100%
same,inhibition at 187.5 g/ha,[9],93.3%
same,inhibition at 22.5 g/ha,[10],12.7%
same,inhibition at 187.5 g/ha,Digitaria sanguinalis [11],26.5%
same,inhibition at 22.5 g/ha,Digitaria sanguinalis [12],4.9%
same,inhibition at 93.75 g/ha,Digitaria sanguinalis [13],20.4%
same,inhibition at 750 g/ha,[14],100%
same,inhibition at 1500 g/ha,Echinochloa crus-galli [15],89.3%
same,inhibition at 45 g/ha,Amaranthus retroflexus [16],82.8%
same,inhibition at 187.5 g/ha,Echinochloa crus-galli [17],34.4%
same,inhibition at 750 g/ha,Amaranthus retroflexus [18],85.1%
same,inhibition at 187.5 g/ha,Amaranthus retroflexus [19],100%
same,inhibition at 22.5 g/ha,Echinochloa crus-galli [20],5.4%
same,inhibition at 187.5 g/ha,[21],55.6%
same,inhibition at 1500 g/ha,Digitaria sanguinalis [22],31.2%
same,inhibition at 45 g/ha,Echinochloa crus-galli [23],7.4%
same,inhibition at 45 g/ha,[24],40.7%
same,inhibition at 187.5 g/ha,Echinochloa crus-galli [25],14.2%
same,inhibition at 93.75 g/ha,Amaranthus retroflexus [26],19%
same,inhibition at 375 g/ha,Amaranthus retroflexus [27],53.7%
same,inhibition at 375 g/ha,Echinochloa crus-galli [28],47.4%
same,inhibition at 1500 g/ha,[29],100%
same,inhibition at 22.5 g/ha,Amaranthus retroflexus [30],3.4%
same,inhibition at 1500 g/ha,[31],100%
same,inhibition at 1500 g/ha,Digitaria sanguinalis [32],92.3%
same,inhibition at 750 g/ha,Digitaria sanguinalis [33],4.2%
same,inhibition at 93.75 g/ha,Amaranthus retroflexus [34],100%
same,inhibition at 1500 g/ha,Echinochloa crus-galli [35],96.5%
same,inhibition at 750 g/ha,Digitaria sanguinalis [36],67.4%
same,inhibition at 750 g/ha,Echinochloa crus-galli [37],89.2%
same,inhibition at 93.75 g/ha,[38],60.4%
same,inhibition at 375 g/ha,Amaranthus retroflexus [39],100%
same,inhibition at 375 g/ha,[40],95.3%
same,inhibition at 93.75 g/ha,Digitaria sanguinalis [41],0%
same,inhibition at 375 g/ha,Digitaria sanguinalis [42],0%
same,inhibition at 750 g/ha,[43],100%
same,inhibition at 750 g/ha,Echinochloa crus-galli [44],49.9%
same,inhibition at 375 g/ha,Echinochloa crus-galli [45],23.2%
same,inhibition at 187.5 g/ha,Amaranthus retroflexus [46],30.6%
same,inhibition at 93.75 g/ha,Echinochloa crus-galli [47],10%
same,inhibition at 1500 g/ha,Amaranthus retroflexus [48],100%
